From ChEMBL document CHEMBL5247635 (Eur J Med Chem, 2022)
Calls of active or inactive are those of the source. The rule behind the calls is not given here.

Key:
[1] = Thermodynamic aqueous solubility of compound at 25 degreeC measured after 24 hrs by HPLC analysis; type: physicochemical; settings: buffer, read-out: Therm_solubility
Summary of the method: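 Excess compound was suspended in water (pH 5.5), sonicated 10 min, equilibrated overnight at room temperature, and centrifuged. Supernatant was diluted and quantified by HPLC (UV 254 nm) against a five-point standard curve (10–500 µM).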

Trypanothione reductase [2] = target: T1, Trypanothione reductase (Leishmania infantum, UniProt A4HSF7); experiment: Inhibition of HIS-tagged recombinant Leishmania infantum TryR oxidoreductase activity expressed in Escherichia coli in the presence of NADPH by spectrophotometry based DTNB-coupled assay
T1 sequence (A4HSF7 whole entry): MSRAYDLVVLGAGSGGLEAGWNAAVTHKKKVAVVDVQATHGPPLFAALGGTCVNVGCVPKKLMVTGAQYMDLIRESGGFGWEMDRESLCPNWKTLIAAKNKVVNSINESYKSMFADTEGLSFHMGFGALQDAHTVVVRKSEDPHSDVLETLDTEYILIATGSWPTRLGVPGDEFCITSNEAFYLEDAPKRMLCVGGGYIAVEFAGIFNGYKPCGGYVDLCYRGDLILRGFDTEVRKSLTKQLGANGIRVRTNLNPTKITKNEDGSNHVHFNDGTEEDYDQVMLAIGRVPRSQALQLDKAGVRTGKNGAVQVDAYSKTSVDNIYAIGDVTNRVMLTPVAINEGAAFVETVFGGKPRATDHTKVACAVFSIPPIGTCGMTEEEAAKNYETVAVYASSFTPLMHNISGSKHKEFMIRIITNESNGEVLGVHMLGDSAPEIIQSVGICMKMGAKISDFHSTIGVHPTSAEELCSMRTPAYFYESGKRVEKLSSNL
Summary of the method: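 HIS-tagged LiTryR was used in a DTNB-coupled assay at 26 °C. Buffer: 40 mM HEPES pH 7.5, 1 mM EDTA, 30 µM NADP+, 25 µM DTNB, 150 µM NADPH, 1.75% DMSO. Standard runs used 1 µM TS2 and 7 nM enzyme; cross-species runs used 50 µM TS2 and 0.5 nM enzyme. Started with NADPH + TS2; TNB read at 412 nm. Compounds were screened at 75 µM first. Three independent experiments.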

Trypanothione reductase [3] = target: T1, Trypanothione reductase; experiment: Disruption of HIS-FLAG-tagged recombinant Leishmania infantum TryR dimerization expressed in Escherichia coli Rossetta BL21 (DE3) cells incubated for 16 hrs by ELISA analysis
Summary of the method: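 400 nM HIS-FLAG-tagged LiTryR (co-purified with HIS-tagged LiTryR as heterodimer) incubated with compound (3.1–75 μM) in 50 mM Tris pH 8.0, 300 mM NaCl, 16 h, 37 °C with vigorous shaking; centrifuged, supernatant captured on α-FLAG plates, detected with HRP-α-HIS antibody and o-phenylenediamine, A490. Signal normalized to DMSO; IC50 by nonlinear regression; triplicate, three independent experiments.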

Trypanothione reductase [4] = target: Trypanothione reductase (Trypanosoma brucei brucei, UniProt P39051); experiment: Inhibition of HIS-tagged recombinant Trypanosoma brucei TryR oxidoreductase activity expressed in Escherichia coli in the presence of NADPH by spectrophotometry based DTNB-coupled assay
Sequence of Trypanothione reductase (Trypanosoma brucei brucei, UniProt P39051) (P39051 whole entry): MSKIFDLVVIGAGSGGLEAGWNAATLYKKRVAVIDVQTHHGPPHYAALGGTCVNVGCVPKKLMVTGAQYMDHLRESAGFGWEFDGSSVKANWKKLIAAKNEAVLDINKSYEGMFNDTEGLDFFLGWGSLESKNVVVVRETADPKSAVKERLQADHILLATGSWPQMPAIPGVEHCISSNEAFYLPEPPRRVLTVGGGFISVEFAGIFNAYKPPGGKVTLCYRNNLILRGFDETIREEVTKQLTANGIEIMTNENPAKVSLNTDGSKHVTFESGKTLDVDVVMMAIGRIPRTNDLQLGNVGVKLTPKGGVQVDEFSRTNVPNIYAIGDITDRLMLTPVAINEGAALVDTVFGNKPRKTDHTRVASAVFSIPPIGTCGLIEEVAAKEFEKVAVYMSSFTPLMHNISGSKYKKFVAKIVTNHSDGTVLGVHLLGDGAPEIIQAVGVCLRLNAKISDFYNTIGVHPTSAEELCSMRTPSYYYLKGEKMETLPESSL
Summary of the method: (§1)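 HIS-tagged TryR from each species was expressed in E. coli. Activity was read by DTNB-coupled assay at 26 °C in 40 mM HEPES pH 7.5, 1 mM EDTA, 30 µM NADP+, 25 µM DTNB, 150 µM NADPH, 1.75% DMSO. Conditions were 50 µM TS2 and 0.5 nM enzyme; reaction started with NADPH + TS2. TNB absorbance at 412 nm. Three independent experiments.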

Trypanothione reductase [5] = target: Trypanothione reductase (Trypanosoma cruzi, UniProt P28593); experiment: Inhibition of HIS-tagged recombinant Trypanosoma cruzi TryR oxidoreductase activity expressed in Escherichia coli in the presence of NADPH by spectrophotometry based DTNB-coupled assay; summary of the method: as §1
Sequence of Trypanothione reductase (Trypanosoma cruzi, UniProt P28593) (P28593 whole entry): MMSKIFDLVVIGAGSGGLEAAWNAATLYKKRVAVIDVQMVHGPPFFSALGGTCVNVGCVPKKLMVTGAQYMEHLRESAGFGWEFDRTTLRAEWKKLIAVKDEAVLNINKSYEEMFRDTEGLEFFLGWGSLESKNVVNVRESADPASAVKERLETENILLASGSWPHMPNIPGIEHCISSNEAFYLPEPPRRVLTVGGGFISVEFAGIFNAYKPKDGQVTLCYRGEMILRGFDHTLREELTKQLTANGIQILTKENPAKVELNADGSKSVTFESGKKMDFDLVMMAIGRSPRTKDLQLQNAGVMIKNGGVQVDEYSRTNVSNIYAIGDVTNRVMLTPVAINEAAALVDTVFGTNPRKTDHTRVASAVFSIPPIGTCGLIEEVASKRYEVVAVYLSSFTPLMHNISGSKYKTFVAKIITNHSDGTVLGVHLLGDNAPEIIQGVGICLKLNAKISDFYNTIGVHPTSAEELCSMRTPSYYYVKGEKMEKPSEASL

Trypanothione reductase [6] = target: Trypanothione reductase (Trypanosoma congolense, UniProt P13110); experiment: Inhibition of HIS-tagged recombinant Trypanosoma congolense TryR oxidoreductase activity expressed in Escherichia coli in the presence of NADPH by spectrophotometry based DTNB-coupled assay; summary of the method: as §1
Sequence of Trypanothione reductase (Trypanosoma congolense, UniProt P13110) (P13110 whole entry): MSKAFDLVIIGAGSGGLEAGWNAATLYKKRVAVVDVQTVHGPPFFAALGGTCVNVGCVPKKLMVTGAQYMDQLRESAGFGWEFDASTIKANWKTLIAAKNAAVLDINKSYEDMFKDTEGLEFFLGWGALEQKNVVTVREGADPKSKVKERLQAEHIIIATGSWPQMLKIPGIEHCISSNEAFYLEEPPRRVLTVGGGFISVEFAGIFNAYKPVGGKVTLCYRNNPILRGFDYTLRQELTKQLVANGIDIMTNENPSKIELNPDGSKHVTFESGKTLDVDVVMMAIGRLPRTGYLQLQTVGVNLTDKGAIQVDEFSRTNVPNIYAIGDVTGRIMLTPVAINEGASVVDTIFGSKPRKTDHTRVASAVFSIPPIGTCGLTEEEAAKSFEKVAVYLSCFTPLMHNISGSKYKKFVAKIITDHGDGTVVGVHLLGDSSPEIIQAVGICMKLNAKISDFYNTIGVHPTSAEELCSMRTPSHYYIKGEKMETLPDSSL

Leishmania infantum [7] = experiment: Antileishmanial activity against Leishmania infantum MCAN/ES/89/IPZ229/1/89 axenic amastigotes assessed as reduction in parasite viability treated for 24 hrs by PI staining based flow cytometry; type: functional, organism-based; settings: MCAN/ES/89/IPZ229/1/89, 24 h
Summary of the method: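 Axenic amastigotes were seeded from log-phase cultures at 10^5 parasites/mL in M199-based medium at pH 5.4. They were derived from promastigotes by 3 days at 37 °C. Compounds at 2.3–75 µM for 24 h at 37 °C. Viability read by propidium iodide flow cytometry. EC50 ± SE from three independent experiments, each in triplicate.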

[8] = Cytotoxicity against human HepG2 cells assessed as reduction in cell proliferation treated for 24 hrs by crystal violet staining based analysis; type: toxicity
[9] = Selectivity index, ratio of CC50 for human HepG2 cells to EC50 for Leishmania infantum MCAN/ES/89/IPZ229/1/89 axenic amastigotes; type: toxicity; settings: read-out: Ratio CC50/EC50
Leishmania infantum [10] = experiment: Antileishmanial activity against GFP-expressing Leishmania infantum intracellular amastigotes infected in human THP-1 derived macrophage cells assessed as reduction in parasite viability measured for 72 hrs by resazurin/alamar blue fluorometric assay; type: functional, organism-based
Summary of the method: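 Human THP-1-derived macrophages infected with GFP-expressing L. infantum amastigotes; compounds at 2.3–75 µM, infected cells monitored for 72 h. EC50 ± SE from three independent experiments.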

[11] = Cytotoxicity against human HepG2 cells assessed as reduction in cell proliferation measured after 72 hrs by crystal violet staining based analysis; type: toxicity
[12] = Selectivity index, ratio of CC50 for human HepG2 cells to EC50 for GFP-expressing Leishmania infantum intracellular amastigotes infected in human THP-1 derived macrophage cells; type: toxicity, cell-based; settings: read-out: Ratio CC50/EC50
Leishmania infantum [13] = experiment: Antileishmanial activity against Leishmania infantum promastigotes assessed as reduction in non-protein thiol content at 75 uM incubated for 1 hrs by CMF diacetate probe based flow cytometry relative to control; type: functional; set-up: scale not given: the % may be the effect or the level left
Summary of the method: (§2)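 Promastigotes grown in RPMI-1640 with 10% FCS and 25 mM HEPES pH 7.2 at 26 °C. Treatments were 75 µM for 1 h, 5 mM BSO for 72 h, or both combined; vehicle served as control. Some parasites were also H2O2-treated. Non-protein thiols read by flow cytometry as CMF diacetate green fluorescence in PI-excluding live parasites. Means of nine independent experiments with 99.0% confidence intervals.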

Leishmania infantum [14] = experiment: Antileishmanial activity against Leishmania infantum promastigotes assessed as reduction in total thiol content at 75 uM treated for 1 hr by CMF diacetate probe based flow cytometry relative to control; type: functional; set-up: scale not given: the % may be the effect or the level left; summary of the method: as §2
Leishmania infantum [15] = experiment: Antileishmanial activity against H2O2-induced Leishmania infantum promastigotes assessed as reduction in non-protein thiol content at 75 uM treated for 1 hr in presence of BSO by CMF diacetate probe based flow cytometry relative to control; type: functional; set-up: scale not given: the % may be the effect or the level left; summary of the method: as §2
[16] = target: Trypanothione reductase (Leishmania infantum) (UniProt A4HSF7); experiment: Mixed non-competitive inhibition of Leishmania infantum TryR using TS2 as substrate assessed as increase in apparent inhibition constant of initial EI complex by plot analysis
Sequence of Trypanothione reductase (Leishmania infantum) (A4HSF7 as listed by the source): as the sequence (A4HSF7 whole entry) above
Summary of the method: (§3)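 Final assay: 40 mM HEPES pH 7.5, 1 mM EDTA, 300 µM NADPH, 60 µM NADP+, 150 µM DTNB, 3.1–100 µM TS2, 1.04% DMSO, 0.5 nM LiTryR, with serially diluted inhibitor. Enzyme was added last by automated dispenser to avoid preincubation. Progress curves were read at 412 nm at 26 °C; initial and steady-state velocities were fitted to kinetic models. Three independent experiments.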

[17] = target: Trypanothione reductase (Leishmania infantum) (UniProt A4HSF7); experiment: Time-dependent inhibition of Leishmania infantum TryR using TS2 as substrate assessed as decrease in initial velocity rate at fixed TS2 concentration; summary of the method: as §3
[18] = target: Trypanothione reductase (Leishmania infantum) (UniProt A4HSF7); experiment: Time-dependent inhibition of Leishmania infantum TryR using TS2 as substrate assessed as decrease in final steady-state velocity at fixed TS2 concentration; summary of the method: as §3
[19] = target: Trypanothione reductase (Leishmania infantum) (UniProt A4HSF7); experiment: Mixed non-competitive inhibition of Leishmania infantum TryR using TS2 as substrate assessed as increase in apparent inhibition constant of high affinity EI complex by plot analysis; summary of the method: as §3
Trypanothione reductase [20] = target: T1, Trypanothione reductase; experiment: Mixed non-competitive inhibition of Leishmania infantum TryR using TS2 as substrate assessed as inhibition constant of first equilibrium by plot analysis; summary of the method: as §3
Trypanothione reductase [21] = target: T1, Trypanothione reductase; experiment: Mixed non-competitive inhibition of Leishmania infantum TryR using TS2 as substrate assessed as inhibition constant of two-step induced-fit mechanism by plot analysis; summary of the method: as §3

C[n+]1nn(-c2ccc(-c3nc(CCc4ccc(-c5ccccc5)cc4)cs3)c(OCCN3CCNC3=O)c2)cc1CCCCN.O=C(O)C(F)(F)F.O=S(=O)([O-])C(F)(F)F
solubility thermodynamic at 24 h [1]: 12.4 mg/mL
IC50 (Trypanothione reductase [2]): 5.2 µM
IC50 (Trypanothione reductase [3]): 10.3 µM
IC50 (Trypanothione reductase [4]): 4.9 µM
IC50 (Trypanothione reductase [5]): 9.2 µM
IC50 (Trypanothione reductase [6]): 3.6 µM
EC50 (Leishmania infantum [7]): 11.6 µM
CC50 at 24 h [8]: > 75 µM
selectivity ratio [9]: > 6.5
EC50 (Leishmania infantum [10]): 8.7 µM
CC50 at 72 h [11]: > 75 µM
selectivity ratio [12]: > 8.6
Activity (Leishmania infantum [13]): 20%
Activity (Leishmania infantum [14]): 15%
Activity (Leishmania infantum [15]): 50%
inhibition [16]: Active
inhibition [17]: Active
inhibition [18]: Active
inhibition [19]: Active
Ki (Trypanothione reductase [20]): 1.2 µM
Ki (Trypanothione reductase [21]): 0.2 µM
